ChEMBL document CHEMBL1134684, “Phenoxypropoxybiguanides, prodrugs of DHFR-inhibiting diaminotriazine antimalarials” (J Med Chem, 2001)
In brackets after ≈: the same amount, converted by molar mass.

Key:
[1] = In vivo antimalarial activity against Plasmodium berghei in mice (Mus musculus) after 6 days; assay type: functional; conditions: 144 h
In short: (§1)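 Male or female CD-1 mice (4-5 weeks, 20-25 g) infected ip on day 0 with 5 × 10⁴ P. berghei KBG-173 parasitized erythrocytes. Oral doses in 0.5% hydroxyethylcellulose/0.1% Tween-80, given bid 6 h apart on days 3, 4 and 5, computed as free base. Giemsa-stained tail-blood smears on day 6 give % infected RBC. ED90 is the dose reducing parasitemia to 10% of untreated infected controls.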

Mus musculus [2] = organism: Mus musculus; assay: Dose required for 100%, 31 day survival of Plasmodium berghei inoculated mice (Mus musculus).; assay type: ADME, organism-based; conditions: in vivo, 744 h
In short: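 Same mouse P. berghei KBG-173 model, with ip infection on day 0 and oral bid treatment on days 3, 4 and 5. The experiment runs 31 days. The complete survival dose is the dose at which all animals are alive on day 31.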

Mus musculus [3] = organism: Mus musculus; assay: Dose needed to increase the 100% survival of treated animals (mouse), to twice the number of days; assay type: ADME, organism-based; conditions: in vivo
Plasmodium falciparum [4] = assay: In vitro antimalarial activity against Plasmodium falciparum W2; assay type: functional, organism-based
In short: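 Chloroquine-, quinine-, sulfadoxine- and pyrimethamine-resistant Indochina W-2 clone tested in a semiautomated microdilution assay. Graded drug concentrations incubated 66 h in medium with physiological folic acid. Read-out is inhibition of radiolabeled hypoxanthine incorporation.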

Plasmodium falciparum [5] = assay: In vitro antimalarial activity against Plasmodium falciparum K1; assay type: functional
In short: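 K1 parasites synchronized with 5% sorbitol. Drugs in methanol or DMSO, 2-fold serially diluted. Cultures at 2% hematocrit and 0.5% parasitemia (>95% rings) in 10% human serum under 5% O₂/5% CO₂/90% N₂ at 37.5 °C for 24-30 h. Romanowsky-stained thick films scored. MIC is the lowest concentration preventing >90% maturation to normal schizonts.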

Mus musculus [6] = assay: Compound was tested in vivo for antimalarial activity against Plasmodium berghei in mice (Mus musculus) after 6 days of administration (ED90 is the dose necessary to reduce the percentage of infected cells to 10% of the level found in the infected untreated controls); assay type: functional; conditions: 144 h; in short: as §1
Mus musculus [7] = organism: Mus musculus; assay: Dose required by the animals(mouse) to survive after 31 days; assay type: ADME, organism-based; conditions: in vivo, 744 h
In short: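 P. berghei KBG-173 in male or female CD-1 mice (4-5 weeks, 20-25 g), infected ip on day 0 with 5 × 10⁴ parasitized erythrocytes. Oral doses in 0.5% hydroxyethylcellulose/0.1% Tween-80 (10 mL/kg, free base), bid 6 h apart on days 3-5. Experiment run 31 days; complete survival dose = dose at which all animals survive to day 31.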

| IC50 (Plasmodium falciparum [4]) [ng/mL] | IC90 (Plasmodium falciparum [5]) [ng/mL] | Structure (SMILES) | ED90 [1] [mg/kg] | Dose (Mus musculus [2]) [mg/kg] | ED (Mus musculus [3]) [mg/kg] | further results |
| --- | --- | --- | --- | --- | --- | --- |
|  |  | CC(C)/N=C(N)/N=C(\N)NOCCCOc1cccc2ccccc12.Cl | > 256 | 495 | 185 |  |
|  |  | CC(C)/N=C(N)/N=C(\N)NOCCCSc1ccc(F)cc1.Cl | 70 | 183 | 109 |  |
|  |  | Cc1ccc(SCCCON/C(N)=N/C(N)=N/C(C)C)cc1.Cl | 92 | 265 | 117 |  |
|  |  | Cc1cc(C)c(C)c(OCCCON/C(N)=N/C(N)=N/C(C)C)c1.Cl | < 128 |  | > 128 |  |
|  |  | CC(C)/N=C(N)/N=C(\N)NOCCCOc1cc(F)cc(F)c1F.Cl | 74 | 180 | 107 |  |
|  |  | CC(C)/N=C(N)/N=C(\N)NOCCCOc1cc(F)c(F)cc1F.Cl | 18 | 128 | 71 |  |
|  |  | CC(C)/N=C(N)/N=C(\N)NOCCCOc1ccc2ccccc2c1.Cl | < 128 |  | < 128 |  |
|  |  | Cc1ccc(OCCCON/C(N)=N/C(N)=N/C(C)C)cc1C.Cl | > 128 |  | > 128 |  |
|  |  | Cc1cc(OCCCON/C(N)=N/C(N)=N/C(C)C)ccc1C(C)C.Cl | < 128 |  | 128 |  |
|  |  | Cc1ccc(OCCCON/C(N)=N/C(N)=N/C(C)C)c(C)c1.Cl | 120 | 235 | 170 |  |
| 0.0299 | 2.5 | CC1(C)N=C(N)N=C(N)N1OCCCOc1cccc(C(F)(F)F)c1.Cl |  |  |  |  |
| 0.0416 | 0.37 | Cc1cccc(OCCCON2C(N)=NC(N)=NC2(C)C)c1.Cl |  |  |  |  |
|  | 0.4 | CC1(C)N=C(N)N=C(N)N1OCCCOc1ccc(Br)cc1.Cl |  |  |  |  |
|  | 0.63 | CC1(C)N=C(N)N=C(N)N1OCCCOc1ccc(F)cc1.Cl |  |  |  |  |
| 0.0222 | 1.25 | CC1(C)N=C(N)N=C(N)N1OCCCSc1ccc(F)cc1.Cl |  |  |  |  |
| 0.0342 | 0.32 | COc1ccc(OCCCON2C(N)=NC(N)=NC2(C)C)cc1.Cl |  |  |  |  |
| 0.0301 | 0.63 | CC1(C)N=C(N)N=C(N)N1OCCCOc1cc(F)cc(F)c1F.Cl |  |  |  |  |
| 0.032 | 0.94 | CC1(C)N=C(N)N=C(N)N1OCCCOc1cc(F)c(F)cc1F.Cl |  |  |  |  |
| 0.0719 | 11.7 | Cc1cc(OCCCON2C(N)=NC(N)=NC2(C)C)ccc1C(C)C.Cl |  |  |  |  |
| 0.211 | 1.25 | COc1cc(OCCCON2C(N)=NC(N)=NC2(C)C)cc(OC)c1OC.Cl |  |  |  |  |
|  |  | CCc1ccc(OCCCO/N=C(N)/N=C(\N)NC(C)C)cc1.Cl | 96 | 505 | 158 |  |
| 0.0299 | 0.32 | CC1(C)N=C(N)N=C(N)N1OCCCOc1ccc([N+](=O)[O-])cc1.Cl |  |  |  |  |
|  |  | CC(C)/N=C(N)/N=C(\N)NOCCCOc1cccc(C(F)(F)F)c1.Cl | 27 | 140 | 73 |  |
|  |  | Cc1cccc(OCCCON/C(N)=N/C(N)=N/C(C)C)c1.Cl | > 128 |  | > 128 |  |
|  |  | COc1ccc(OCCCO/N=C(N)/N=C(\N)NC(C)C)cc1.Cl | > 128 |  | > 128 |  |
|  |  | Cc1ccc(OCCCON/C(N)=N/C(N)=N/C(C)C)cc1.Cl | 113 | 445 | 265 |  |
|  |  | CC(C)/N=C(N)/N=C(\N)NOCCCOc1ccc(C(C)(C)C)cc1.Cl | > 128 | 1480 | 460 |  |

| IC50 (Plasmodium falciparum [4]) [ng/mL] | IC90 (Plasmodium falciparum [5]) [ng/mL] | Structure (SMILES) | ED90 [1] [mg/kg] | Dose (Mus musculus [2]) [mg/kg] | ED (Mus musculus [3]) [mg/kg] | further results |
| --- | --- | --- | --- | --- | --- | --- |
|  |  | CC(C)/N=C(N)/N=C(\N)NOCCCOc1ccc(F)cc1F.Cl | > 128 |  | > 128 |  |
|  |  | CC(C)/N=C(N)/N=C(\N)NOCCCOc1ccc(F)c(F)c1.Cl | < 16 | 77 | 27 |  |
|  |  | CC(C)/N=C(N)/N=C(\N)NOCCCOc1ccccc1.Cl | 124 | 540 | 165 |  |
| 0.0333 | 1.56 | CC1(C)N=C(N)N=C(N)N1OCCCOc1ccc2ccccc2c1.Cl |  |  |  |  |
| 0.0332 | 0.38 | CC1(C)N=C(N)N=C(N)N1OCCCOc1ccc(F)c(F)c1.Cl |  |  |  |  |
| 0.0285 | 0.42 | CC1(C)N=C(N)N=C(N)N1OCCCOc1ccc(F)cc1F.Cl |  |  |  |  |
| 0.184 | 40 | CC1(C)N=C(N)N=C(N)N1OCCc1cccc(C(F)(F)F)c1.Cl |  |  |  |  |
|  |  | CC(C)/N=C(N)/N=C(\N)NOCc1ccc(Cl)c(Cl)c1 | < 8 | 32 | 22 |  |
|  |  | N=C(NOCCCOc1cc(Cl)c(Cl)cc1Cl)NC(=N)NC1CCCCC1 | > 256 | 470 | 275 |  |
|  |  | CC(C)/N=C(N)/N=C(\N)NOCCCSc1cc(Cl)ccc1Cl | < 128 |  | > 128 |  |
| 0.0288 (≈ 0.0842 nM) | 2.08 (≈ 6.08 nM) | CC1(C)N=C(N)N=C(N)N1OCCCSc1ccc(Cl)cc1 |  |  |  |  |
|  |  | CC(C)/N=C(N)/N=C(\N)NOCCCOc1ccc(F)cc1 | < 16 | 90 | 30 |  |
|  |  | CC(C)/N=C(N)/N=C(\N)NOCCCOc1ccc(Br)cc1 | < 32 | 135 | 64 |  |
|  |  | CC(C)/N=C(N)/N=C(\N)NOCCCSc1ccc(Cl)cc1 | 73 | 182 | 112 |  |
|  |  | CC(C)/N=C(N)/N=C(\N)NOCCCOc1ccc(Cl)cc1Cl | 17 | 64 | 28 |  |
|  |  | CC(C)NC(=N)NC(=N)NOCCCOc1ccc(Cl)cc1 | < 16 | 79 | 26 |  |
|  |  | CC(C)NC(=N)NC(=N)NOCCCOc1cc(Cl)c(Cl)cc1Cl | < 16 | 76 | 30 |  |
| 0.278 (≈ 0.73 nM) | 40 (≈ 105 nM) | CC1(C)N=C(N)N=C(N)N1OCCOc1cc(Cl)c(Cl)cc1Cl |  |  |  |  |
| 0.0254 (≈ 0.0675 nM) | 2.08 (≈ 5.53 nM) | CC1(C)N=C(N)N=C(N)N1OCCCSc1cc(Cl)ccc1Cl |  |  |  |  |
| > 0.5 | > 640 | CCCCCCCCCC1N=C(N)N=C(N)N1OCCCOc1cc(Cl)c(Cl)cc1Cl (centres undefined) |  |  |  |  |
| 0.047 (≈ 0.119 nM) | 1.43 (≈ 3.62 nM) | CC1(C)N=C(N)N=C(N)N1OCCCOc1cc(Cl)c(Cl)cc1Cl |  |  |  |  |
|  | 0.63 (≈ 1.93 nM) | CC1(C)N=C(N)N=C(N)N1OCCCOc1ccc(Cl)cc1 |  |  |  |  |
| 0.0379 (≈ 0.105 nM) | 1.67 (≈ 4.64 nM) | CC1(C)NC(N)=NC(=N)N1OCCCOc1ccc(Cl)cc1Cl |  |  |  |  |
| 0.113 (≈ 0.26 nM) | 66.7 (≈ 153 nM) | N=C1N=C(N)NC2(CCCCC2)N1OCCCOc1cc(Cl)c(Cl)cc1Cl |  |  |  |  |
|  |  | CC(C)NC(=N)NC(=N)NOCCCOc1ccc(Cl)c(Cl)c1 | < 16 | 33 | 16 |  |
|  |  | CCN(CC)CCCC(C)Nc1ccnc2cc(Cl)ccc12 (centres undefined) [CHLOROQUINE] |  |  |  | ED90 (Mus musculus [6]): 3 mg/kg; Complete survival dose (Mus musculus [7]): 256 mg/kg |
| > 0.5 | 152 (≈ 604 nM) | CC1(C)N=C(N)N=C(N)N1c1ccc(Cl)cc1 [CYCLOGUANIL] |  |  |  |  |

| Structure (SMILES) | IC50 (Plasmodium falciparum [4]) [ng/mL] | IC90 (Plasmodium falciparum [5]) [ng/mL] | ED90 [1] [mg/kg] | Dose (Mus musculus [2]) [mg/kg] | ED (Mus musculus [3]) [mg/kg] | further results |
| --- | --- | --- | --- | --- | --- | --- |
| CCc1nc(N)nc(N)c1-c1ccc(Cl)cc1 [PYRIMETHAMINE] |  | 1740 (≈ 7020 nM) |  |  |  | ED90 (Mus musculus [6]): 1.2 mg/kg; Complete survival dose (Mus musculus [7]): 400 mg/kg |
